# Sampled rows, rich in hits. Any-hit rate of the full collection: about 2.5%.
# ABHD5 PLIN5 PPI: ABHD5-PLIN5 interaction inhibitors, primary screen, cell lysate, split luciferase complementation, luminescence; Perilipin-5 (Homo sapiens) + 1-acylglycerol-3-phosphate O-acyltransferase ABHD5 (Homo …; Split G. princeps luciferase complementation, 4 h; inhibition, % at 4 µM; actives 0.78% (n = 360,000);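 active means inhibition above the mean inhibition across every tested compound plus 3 SD, cut at about 22% in these data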;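 further: 0% = DMSO only wells and the 100% control is not disclosed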
# Rin1 Abl inh: inhibitors of Rin1-Abl protein binding, primary screen, biochemical, TR-FRET; AID 588664, 2011; actives 0.4% (n = 360,000); inhibition, % at 7.35 µM; Tyrosine-protein kinase ABL1 (Homo sapiens) + Ras and Rab interactor 1 (Homo sapiens), …; in the data active means inhibition above about 5%, passing the limit was not always enough
# MBD2 inh: inhibitors of MBD2 binding to methylated DNA, primary screen, biochemical, TR-FRET, DNA-binding domain, human; Methyl-CpG-binding domain protein 2 (Homo sapiens), Q9UBB5; MBD2 binding to methylated oligonucleotide; inhibition, % at 4.4 µM; actives 0.31% (n = 370,000); AID 686964, 2013; in the data active means inhibition above about 13%
# Target sequence (Q9UBB5 whole entry, looked up, the tested form may be a part): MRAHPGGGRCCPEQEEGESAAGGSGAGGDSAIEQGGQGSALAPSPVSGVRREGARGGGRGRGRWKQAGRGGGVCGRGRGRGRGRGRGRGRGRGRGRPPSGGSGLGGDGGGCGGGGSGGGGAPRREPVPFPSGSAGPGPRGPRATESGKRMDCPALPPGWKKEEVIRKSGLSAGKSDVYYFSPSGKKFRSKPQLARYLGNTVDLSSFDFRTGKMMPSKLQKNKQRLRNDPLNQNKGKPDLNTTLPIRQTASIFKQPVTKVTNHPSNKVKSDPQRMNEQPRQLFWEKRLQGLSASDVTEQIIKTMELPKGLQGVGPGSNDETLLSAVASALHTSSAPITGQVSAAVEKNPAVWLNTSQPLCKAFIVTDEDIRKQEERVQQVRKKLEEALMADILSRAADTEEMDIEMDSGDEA
# Arr AP2 block: inhibitors of beta-arrestin/AP2 binding, primary screen, biochemical, GPCR trafficking, flow cytometry. actives 0.31% (n = 340,000). inhibition, % at 10 µM. FITC-arrestin peptide / GST-AP2 beads; AP2 beta2 appendage carries R879A mutation;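 active means inhibition above a set limit, near 3 SD of compounds lacking own fluorescence, cut at about 54% in these data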;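 further: plate controls were DMSO wells for no effect and 5 µM unlabelled arrestin peptide for full effect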
#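 System: GST-AP2 R879A glutathione beads. Medium: PBS with 0.05% Tween 20 and 0.1% BSA. Also added: FITC-arrestin peptide, 50 nM. Incubation: 12 min plus 1 h, RT. Measured by: high-throughput flow cytometry of beads, ex 488, em 535 nm. Evaluation: percent drop in bead-associated FITC signal.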
# UHRF1 MBD2 ctr: UHRF1 methylated DNA binding inhibitors, primary screen, counter-screen for MBD2 inhibitor project, biochemical, TR-FRET, human UHRF1, single concentration; inhibition, % at 4.4 µM; UHRF1 binding to methylated oligo; actives 0.75% (n = 370,000);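 further: UHRF1 SRA domain binding a hemimethylated CpG hairpin DNA probe; 0% = median of test compound wells and 100% = reference inhibitor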
# B2AR ag: beta2AR agonists driving receptor internalization, primary screen, cell-based, FAP fluorogen, flow cytometry. Beta-2 adrenergic receptor (Homo sapiens), P07550. Am2.2-beta2AR cells. response, % (concentration not given with the values). actives 0.43% (n = 340,000). AID 504454, 2011;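 active means response above a set limit, near 3 SD of response in nonfluorescent compounds, cut at about 42% in these data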
# UHRF1 DNA bind: UHRF1 methylated DNA binding inhibitors, counter-screen for MBD2 inhibitor project, biochemical, TR-FRET, human UHRF1; actives 25% (n = 1,000); UHRF1 binding to methylated oligonucleotide; shares compounds with MBD2 inh; AID 720530, 2013; inhibition, % at 4.4 µM;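 further: UHRF1 SRA domain binding a labeled hemimethylated CpG hairpin DNA; 0% = vehicle only and 100% = reference inhibitor with vehicle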
# MBD2 DBD conf: inhibitors of MBD2 binding to methylated DNA, confirmation, biochemical, TR-FRET, DNA-binding domain, human; shares compounds with MBD2 inh; TR-FRET MBD2-DBD binding to methylated oligonucleotide; inhibition, % at 4.4 µM; actives 26% (n = 1,000); AID 720531, 2013; in the data active means inhibition above about 14%
# * marks the source's active call; other numbers are inactive results; nt = no result given. Unless noted, no stated cut-off is given here; in the data, active means inhibition above about 21%; inactive means the rest.
SMILES,ABHD5 PLIN5 PPI,Rin1 Abl inh,MBD2 inh,Arr AP2 block,UHRF1 MBD2 ctr,B2AR ag,UHRF1 DNA bind,MBD2 DBD conf
CN(C)CC(=O)N[C@@H]1C[C@@H]2O[C@@H](CO)CC[C@@H]2O[C@@H]1CCc1ccc(-c2ccc(F)cc2)cc1,nt,nt,3.9,nt,2.6,nt,nt,nt
COC(=O)c1ccc(OCC(=O)c2ccccc2)cc1,-2.8,1.4,15.8*,9.1,21.1*,-8.9,7.8,3.9
O=C1CCC(CNc2ccccc2)N1c1ccccc1 (stereo not drawn),nt,nt,5.2,nt,5.7,nt,nt,nt
CC(=O)CC[C@H]1CC[C@]2(CCCN(C(=O)c3ccco3)C2)O1,nt,nt,4.0,nt,0.5,nt,nt,nt
Cn1nc(-c2ccccn2)nc2c(=O)n(C)c(=O)nc1-2,13.7,41.8*,14.4*,5.2,11.0,73.8*,-11.4,12.6
CCOc1ccc(NS(=O)(=O)c2ccc(NS(C)(=O)=O)cc2)cc1,4.7,-1.4,-0.6,-1.4,0.5,-0.3,nt,nt
NNC(=O)Cn1c2ccccc2c2ccccc21,10.0,-4.2,13.8*,17.6,-2.4,-2.8,7.9,2.9
COc1ccc(CN(CC#Cc2ccccc2)Cc2ccccc2)c(OC)c1,nt,nt,3.2,nt,-1.0,nt,nt,nt
O=C(CCc1nnc2ccc(NCc3ccco3)nn12)N1CCN(c2ccccc2)CC1,17.9,0.5,2.3,3.2,-1.6,7.5,nt,nt
Cc1ccccc1Cn1cc(CN2[C@@H](C)COc3cc(Br)ccc3S2(=O)=O)nn1,nt,nt,1.1,nt,-1.6,nt,nt,nt
CC(=O)C1=CCC(c2ccc(Cl)c(Cl)c2)N(S(=O)(=O)c2ccc(C)cc2)C1 (stereo not drawn),18.1,3.7,-1.9,nt,17.4,nt,nt,nt
COc1cc2cc(CCCOC(=O)c3ccc(C(F)(F)F)cc3)oc(=O)c2cc1OC,3.2,0.2,19.7*,-1.2,2.0,10.3,1.8,8.1
O=C(CCN1C(=O)/C(=C/c2ccco2)SC1=S)Nc1ccc(O)cc1C(=O)O,0.3,0.7,68.4*,-18.9,94.6*,-2.0,37.9*,8.2
O=C(Nc1nnc(CCN2CCCCC2)s1)c1ccccc1Cl,2.5,0.0,16.1*,-11.4,24.9*,-4.3,6.8,2.5
O=C(C1CCC1)N1CCc2cc(S(=O)(=O)N3CCCC3)ccc21,nt,nt,-1.3,nt,0.0,nt,nt,nt
COC(=O)c1ccc(OCc2cc(=O)n3ccsc3n2)cc1,2.5,-0.3,13.4*,11.8,-2.8,3.2,10.8,5.9
CC(C)(C)CCN1C[C@@H]2C(CNC(=O)c3cc(Cl)cc(Cl)c3)[C@@H]2C1 (stereo partly drawn),nt,nt,-4.9,nt,-0.8,nt,nt,nt
N#Cc1c(SCC(=O)Nc2nncs2)sc2c(O)cc(=O)[nH]c12,-4.7,1.6,17.6*,-16.2,48.2*,-0.7,42.5*,22.7*
CN(C)[C@H]1CCN(c2ccc3c(c2)O[C@H]2CCN(C2)S3(=O)=O)C1,nt,nt,-2.2,nt,0.5,nt,nt,nt
O=C(COc1ccc2ccccc2c1Br)Nn1cnnc1,-0.3,-3.7,19.2*,9.0,17.3,17.9,3.6,1.5
